This passage reports EC50 results from ChEMBL document CHEMBL1145425, “Antitumor agents 259. Design, syntheses, and structure-activity relationship study of desmosdumotin C analogs” (2007).

SMILES strings stand for the structures. ≈ marks a conversion by molar mass, not a printed value.

Common to all, as to type: functional
One experiment concerns PC-3. Kind of experiment: Cytotoxicity against human PC3 cells. Conditions: read-out: ED50 (the source's name). The gist of the method: (§1)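 Sulforhodamine B growth assay. Lines kept in RPMI-1640 with 25 mM HEPES, 0.25% sodium bicarbonate, 10% FBS and kanamycin. Trypsinized cells seeded at 1500–7500 per well, with compound added from DMSO-diluted stock. After 3 days, attached cells fixed with cold 50% TCA, stained with 0.4% SRB, dye solubilized, absorbance read at 562 nm. ED50 is 50% growth reduction, averaged over at least three independent determinations.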

In a further experiment the test system is A-431. Kind of experiment: Cytotoxicity against human A431 cells. The note with it: read-out: ED50 (the source's name). The gist of the method:
as §1

The next experiment relates to HCT-8. Kind of experiment: Cytotoxicity against human HCT8 cells. Conditions: read-out: ED50 (the source's name). The gist of the method: as §1
A further experiment concerns 1A9. Kind of experiment: Cytotoxicity against human 1A9 cells. Conditions: read-out: ED50 (the source's name). The gist of the method: as §1
Experiment [1] concerns KB. Kind of experiment: Cytotoxicity against human KB cells. The note with it: read-out: ED50 (the source's name). The method in brief: as §1
A further experiment concerns A549. Kind of experiment: Cytotoxicity against human A549 cells. The note with it: read-out: ED50 (the source's name). The method in brief: as §1
The subject of experiment [2] is KB. Kind of experiment: Cytotoxicity against human vincristine-resistant KB cells. Conditions: read-out: ED50 (the source's name). The method in brief:
as §1

In experiment [3] the test system is HUVEC. Kind of experiment: Antiangiogenesis activity against HUVEC. The note with it: Homo sapiens, read-out: ED50 (the source's name). The method in brief:
(§2)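 HUVEC seeded at 1.5×10^3 per well in EGM-2; after 24 h (day zero) compound added in EGM-2 at 2× the desired concentration. Day-zero plate stained with crystal violet. Remaining plates kept 72 h at 37 °C, then stained with 0.5% crystal violet in 20% MeOH. Dye eluted with 1:1 EtOH:0.1 M sodium citrate and read at 540 nm. Run per the NCI Angiogenesis Resource Center protocol.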

Experiment [4] has as its system HUVEC. Kind of experiment: Cytotoxicity against HUVEC. Conditions: Homo sapiens, read-out: ED50 (the source's name). The method in brief: as §2

As to `CCCC1=C(OC)C(CCC)(CCC)C(=O)/C(=C(O)\C=C\c2ccc(Br)cc2)C1=O`, the EC50 in the experiment with PC-3 was 2.3 µg/mL (≈ 4.84 µM); in the experiment on A-431, 1.2 µg/mL (≈ 2.52 µM); in the experiment with HCT-8 it was 1.3 µg/mL (≈ 2.73 µM); in the experiment on 1A9, 0.9 µg/mL (≈ 1.89 µM); with KB [1], 0.9 µg/mL (≈ 1.89 µM); in the experiment on A549 it was 1 µg/mL (≈ 2.1 µM). The EC50 in the experiment with KB [2] amounted to 0.9 µg/mL (≈ 1.89 µM).
Consider `CCCC1=C(OC)C(CCC)(CCC)C(=O)/C(=C(O)\C=C\c2ccccc2)C1=O`, for which the EC50 with PC-3 stood at 3.3 µg/mL (≈ 8.32 µM); in the experiment with A-431 it was 1.9 µg/mL (≈ 4.79 µM); in the experiment with HCT-8, 1.4 µg/mL (≈ 3.53 µM); in the experiment with 1A9, 1.5 µg/mL (≈ 3.78 µM); with KB [1], 0.6 µg/mL (≈ 1.51 µM); in the experiment on A549 it was 1.4 µg/mL (≈ 3.53 µM). The EC50 in the experiment on KB [2] amounted to 0.8 µg/mL (≈ 2.02 µM).
Regarding `CC1(C)C(=O)C(C(=O)/C=C/c2ccccc2)=C(O)C(C)(C)C1=O`, the EC50 in the experiment on HUVEC [3] is less than 4 µg/mL; with PC-3, 11.1 µg/mL (≈ 35.5 µM); in the experiment on A-431 it was 10.5 µg/mL (≈ 33.6 µM); in the experiment with HCT-8, 5 µg/mL (≈ 16 µM); with 1A9, 4.6 µg/mL (≈ 14.7 µM); with HUVEC [4] it was 2 µg/mL (≈ 6.4 µM). The figures for the EC50 in the experiment with KB [1], in the experiment on A549 and in the experiment with KB [2] were 7.3 µg/mL (≈ 23.4 µM), greater than 5 µg/mL and 3.8 µg/mL (≈ 12.2 µM), respectively.
For the compound `COC1=C(C)C(=O)/C(=C(O)/C=C/c2ccc(Br)cc2)C(=O)C1(C)C`, the EC50 in the experiment on HUVEC [3] was less than 4 µg/mL; in the experiment on PC-3, 17.7 µg/mL (≈ 45.2 µM); with A-431, 9 µg/mL (≈ 23 µM); in the experiment on HCT-8 it was 7.4 µg/mL (≈ 18.9 µM); in the experiment on 1A9, 1.1 µg/mL (≈ 2.81 µM); in the experiment on HUVEC [4], 3.6 µg/mL (≈ 9.2 µM). The EC50 in the experiment with KB [1] was found to be 1.7 µg/mL (≈ 4.34 µM); in the experiment with A549, 1.4 µg/mL (≈ 3.58 µM); in the experiment with KB [2], 1.9 µg/mL (≈ 4.86 µM).
With `COC1=C(C)C(=O)/C(=C(O)/C=C/c2ccc(OC)cc2)C(=O)C1(C)C`, the EC50 with HUVEC [3] was less than 4 µg/mL; in the experiment on PC-3 it was 18.2 µg/mL (≈ 53.2 µM); in the experiment with A-431, 9.2 µg/mL (≈ 26.9 µM); in the experiment with HCT-8, 5.6 µg/mL (≈ 16.4 µM); with 1A9 it was 2.8 µg/mL (≈ 8.18 µM); with HUVEC [4], 2.5 µg/mL (≈ 7.3 µM). Further, the EC50 with KB [1] was determined as 3.6 µg/mL (≈ 10.5 µM); with A549, 3 µg/mL (≈ 8.76 µM); with KB [2], 2.9 µg/mL (≈ 8.47 µM).
For the compound `COC1=C(C)C(=O)/C(=C(O)/C=C/c2ccccc2OC)C(=O)C1(C)C`, the EC50 with HUVEC [3] is less than 4 µg/mL; in the experiment on PC-3 it was 15.6 µg/mL (≈ 45.6 µM); in the experiment on A-431, 6.6 µg/mL (≈ 19.3 µM); with HCT-8 it was 4.1 µg/mL (≈ 12 µM); in the experiment on 1A9, 2.5 µg/mL (≈ 7.3 µM); with HUVEC [4] it was 1.7 µg/mL (≈ 4.97 µM). Besides, the EC50 with KB [1] turned out to be 3.3 µg/mL (≈ 9.64 µM); with A549, 2.4 µg/mL (≈ 7.01 µM); in the experiment on KB [2] it was 2.8 µg/mL (≈ 8.18 µM).
As to `COC1=C(C)C(=O)/C(=C(O)/C=C/c2ccc(F)cc2)C(=O)C1(C)C`, the EC50 with HUVEC [3] was less than 4 µg/mL; in the experiment on PC-3 it was 7.2 µg/mL (≈ 21.8 µM); in the experiment on A-431, 4.1 µg/mL (≈ 12.4 µM); in the experiment on HCT-8, 3.6 µg/mL (≈ 10.9 µM); in the experiment with HUVEC [4], 2 µg/mL (≈ 6.05 µM); in the experiment with KB [1] it was 3.7 µg/mL (≈ 11.2 µM). Besides, the EC50 with A549 was 3.3 µg/mL (≈ 9.99 µM); in the experiment with KB [2], 2.7 µg/mL (≈ 8.17 µM).
Take `COC1=C(C)C(=O)/C(=C(O)/C=C/c2ccc(C)cc2)C(=O)C1(C)C`: the EC50 in the experiment on HUVEC [3] is less than 4 µg/mL; in the experiment with PC-3, 8.2 µg/mL (≈ 25.1 µM); in the experiment with A-431 it was 5.1 µg/mL (≈ 15.6 µM); in the experiment on HCT-8, 4.1 µg/mL (≈ 12.6 µM); in the experiment with HUVEC [4], 2.4 µg/mL (≈ 7.35 µM); with KB [1], 3.9 µg/mL (≈ 11.9 µM). Besides, the EC50 came out at 4.3 µg/mL (≈ 13.2 µM) with A549 and 1.9 µg/mL (≈ 5.82 µM) in the experiment on KB [2].
As for `COC1=C(C)C(=O)/C(=C(O)/C=C/c2c(C)cccc2C)C(=O)C1(C)C`, the EC50 in the experiment with HUVEC [3] is less than 4 µg/mL; in the experiment on PC-3 it was 17.1 µg/mL (≈ 50.2 µM); in the experiment with A-431, 10.1 µg/mL (≈ 29.7 µM); in the experiment on HCT-8, 7.8 µg/mL (≈ 22.9 µM); in the experiment on HUVEC [4], 3 µg/mL (≈ 8.81 µM); with KB [1], 7.1 µg/mL (≈ 20.9 µM). Further, the EC50 turned out to be 8.3 µg/mL (≈ 24.4 µM) with A549 and 2.1 µg/mL (≈ 6.17 µM) in the experiment on KB [2].
Consider `COC1=C(C)C(=O)/C(=C(O)/C=C/c2cc(C)cc(C)c2)C(=O)C1(C)C`, for which the EC50 in the experiment on HUVEC [3] is less than 4 µg/mL; in the experiment with PC-3, 8.8 µg/mL (≈ 25.9 µM); in the experiment on A-431, 4 µg/mL (≈ 11.8 µM); with HCT-8 it was 2.9 µg/mL (≈ 8.52 µM); in the experiment with HUVEC [4], 2.5 µg/mL (≈ 7.34 µM); in the experiment with KB [1], 3.1 µg/mL (≈ 9.11 µM). Further, the EC50 in the experiment with A549 came to 4.3 µg/mL (≈ 12.6 µM); in the experiment on KB [2] it was 1.6 µg/mL (≈ 4.7 µM).
As for `C=Cc1ccccc1/C=C/C(O)=C1/C(=O)C(C)=C(OC)C(C)(C)C1=O`, the EC50 in the experiment on HUVEC [3] was determined as 1.1 µg/mL (≈ 3.25 µM); in the experiment with PC-3, 4.6 µg/mL (≈ 13.6 µM); in the experiment on A-431, 2.6 µg/mL (≈ 7.68 µM); with HCT-8, 2.1 µg/mL (≈ 6.21 µM); with HUVEC [4], 1.1 µg/mL (≈ 3.25 µM); in the experiment with KB [1] it was 1.9 µg/mL (≈ 5.61 µM). Also, the EC50 with A549 stood at 2.2 µg/mL (≈ 6.5 µM); with KB [2], 1.1 µg/mL (≈ 3.25 µM).
As to `COC1=C(C)C(=O)/C(=C(O)/C=C/c2ccco2)C(=O)C1(C)C`, the EC50 with HUVEC [3] is less than 4 µg/mL; with PC-3 it was 20.6 µg/mL (≈ 68.1 µM); in the experiment with A-431, 14.7 µg/mL (≈ 48.6 µM); in the experiment with HCT-8 it was 17.5 µg/mL (≈ 57.9 µM); in the experiment with 1A9, 7.9 µg/mL (≈ 26.1 µM); in the experiment on HUVEC [4] it was 2.4 µg/mL (≈ 7.94 µM). In addition, the EC50 is 9.9 µg/mL (≈ 32.7 µM) in the experiment on KB [1], 10 µg/mL (≈ 33.1 µM) in the experiment with A549 and 8.8 µg/mL (≈ 29.1 µM) in the experiment with KB [2].
